Data set [1] in a line: Inhibition of HCV isolate H77 NS5B polymerase after 3 hrs by scintillation counting.
Data set [2] is described as follows: Inhibition of HCV isolate BK NS5B polymerase after 3 hrs by scintillation counting.
Data set [3] in a line: Ratio of drug level in liver to plasma in rat at 5 mg/kg, po after 12 hrs. It is filed as ADME, organism-based. Also noted: dose 5 mg/kg, route oral. The method, boiled down:
(§1)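 Rats dosed orally at 5 mg/kg, four groups, sacrificed at 6 and 12 h. Plasma and liver homogenate extracted by acetonitrile protein precipitation with internal standard and quantified by LC-MS (negative-ion MRM). Liver/plasma ratio taken from the two concentrations.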

Data set [4] is described as follows: Drug level in rat liver at 5 mg/kg, po after 6 hrs. Conditions: read-out: Drug uptake. Also noted: dose 5 mg/kg, route oral. It is filed as ADME, organism-based. The gist of the method:
as §1

Data set [5] is described as follows: Plasma concentration in rat at 5 mg/kg, po after 12 hrs. The class given is ADME, organism-based. Also noted: dose 5 mg/kg, route oral. The gist of the method:
(§2)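 Vehicle DMSO:PEG400 (10:90, v/v). Dosing at 5 mg/kg in rat and monkey; dog 5 mg/kg or 2.5 mg/kg. Protein precipitation with acetonitrile, then LC-MS/MS in negative-ion MRM (m/z 516.2→437.0) against spiked standards with internal standard.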

The nature of data set [6]: Ratio of drug level in liver to plasma in rat at 5 mg/kg, po after 6 hrs. It is filed as ADME, organism-based. Also noted: dose 5 mg/kg, route oral. The gist of the method: as §1
A short description of data set [7]: Drug level in rat liver at 5 mg/kg, po after 12 hrs. It is filed as ADME, organism-based. Also noted: dose 5 mg/kg, route oral. As to conditions: read-out: Drug uptake. The gist of the method: as §1
Data set [8] is described as follows: Plasma concentration in rat at 5 mg/kg, po after 6 hrs. The class given is ADME, organism-based. Further details: dose 5 mg/kg, route oral. The method, boiled down: as §2
Data set [9] relates to Nucleic Acid. As to the kind of experiment: Ratio of drug level in rat liver after 12 hrs to EC50 for HCV isolate Con1 in presence of 40% human serum. The class given is tissue-based.
In data set [10] the test system is Nucleic Acid. As to the kind of experiment: Ratio of drug level in rat liver after 6 hrs to EC50 for HCV isolate Con1 in presence of 40% human serum. The class given is tissue-based.
Data set [11] has as its system Hepatitis C virus. The data set can be described thus: Antiviral activity against HCV genotype 1 infected in human assessed as reduction in viral titer after 48 hrs. The class given is functional, Hepacivirus hominis.
The test system of data set [12] is Hepatitis C virus. As to the kind of experiment: Antiviral activity against HCV 1a containing chimeric genotype 1a-H77/1b-con1 subgenom in human Huh7 cells assessed as reduction in viral RNA after 4 days by RT-PCR. Conditions: subtype 1a, Huh-7, 96 h.
Data set [13] deals with Hepatitis C virus. The data set can be described thus: Antiviral activity against HCV isolate Con1 in human Huh7 cells assessed as reduction in viral RNA after 4 days by RT-PCR. As to conditions: isolate Con1, Huh-7, 96 h.

Structures are written as SMILES. pEC50, pIC50: −log10 of the molar value.

In general, pIC50 refers to the negative decadic logarithm of the IC50, by convention in mol/L. On to `CC(C)CC[C@]1(C)C(=O)C(C2=NS(=O)(=O)c3cc(NS(C)(=O)=O)ccc3N2)=C(O)c2ccccc21`, for which the pIC50 in [1] was 6.20; in data set [2] it was 5.64.

As usually defined, the Kp is the ratio of the level in a tissue or fluid to that in plasma or blood. As for `CC(C)CC[C@@]1(C)C(=O)C(C2=NS(=O)(=O)c3cc(NS(C)(=O)=O)ccc3N2)=C(O)c2ccccc21`, the Kp at 12 h in data set [3] is 20. Also, the values for the concentration at 6 h in data set [4] and in data set [8] were 3800 ng/g and 445 nM, respectively. Moreover, the values for the concentration at 12 h in data set [5] and in data set [7] were 135 nM and 1430 ng/g, respectively. Moreover, the Kp at 6 h in data set [6] was 17.

For `CC(C)(C)CC[C@@]1(C)C(=O)C(C2=NS(=O)(=O)c3cc(NS(C)(=O)=O)ccc3N2)=C(O)c2ccccc21`, the Ratio in the data set with Nucleic Acid [9] stood at 270; in the data set on Nucleic Acid [10], 1400.

For the molecule `CC(C)(C)CC[C@]1(C)C(=O)C(C2=NS(=O)(=O)c3cc(NS(C)(=O)=O)ccc3N2)=C(O)c2ccccc21`, the pIC50 in data set [1] is 6.35; in data set [2], 6.29.

Usually pEC50 stands for −log10 of the EC50, conventionally taken in molar units. For the molecule `COc1ccc2c(O[C@@H]3C[C@H]4C(=O)N[C@]5(C(=O)O)C[C@H]5/C=C\CCCCC[C@H](NC(=O)OC5CCCC5)C(=O)N4C3)cc(-c3csc(NC(C)C)n3)nc2c1`, the Activity with Hepatitis C virus [11] is given as 2. The pEC50 in the data set with Hepatitis C virus [12] and in the data set on Hepatitis C virus [13] was 8.52 throughout.

The record behind these values is ChEMBL document CHEMBL1152770, “Inhibitors of hepatitis C virus polymerase: synthesis and biological characterization of unsymmetrical dialkyl-hydroxynaphthalenoyl-benzothiadiazines” (J Med Chem, 2009).
